Shown are actives, neighbours in structure and some others; about 1.7% of the full set was active somewhere.
Rtt109 Vps75: blocks Candida albicans Rtt109/Vps75 acetyltransferase activity | Q5AAJ8 | purified Rtt109/Vps75, ThioGlo CoA-SH fluorescence, 4 h | inhibition, % at 34.9 µM | hit rate 0.16% among 330,000 | AID 540336;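 active = inhibition of at least 50% in every replicate; inconclusive = best replicate reaches 50% inhibition but some replicates fall short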
Target sequence (Q5AAJ8 whole entry, looked up): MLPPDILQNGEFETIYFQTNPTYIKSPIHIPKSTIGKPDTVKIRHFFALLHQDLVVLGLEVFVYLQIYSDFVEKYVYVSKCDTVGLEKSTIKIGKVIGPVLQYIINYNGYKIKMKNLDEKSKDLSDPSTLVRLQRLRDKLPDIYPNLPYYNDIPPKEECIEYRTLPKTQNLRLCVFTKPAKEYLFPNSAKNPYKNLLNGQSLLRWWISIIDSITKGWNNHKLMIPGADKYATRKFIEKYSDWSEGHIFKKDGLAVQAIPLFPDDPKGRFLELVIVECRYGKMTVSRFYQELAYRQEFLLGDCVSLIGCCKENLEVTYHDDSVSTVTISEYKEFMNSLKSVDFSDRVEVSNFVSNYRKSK
SKKanGAS inh: blocks kanamycin growth of S. pyogenes SKKanGAS strain; BacTiter-Glo, 6 h; inhibition, % at 7.5 µM; hit rate 1.3% among 300,000; AID 1662;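 active = mean replicate score, as percent of positive control median, at least 50; inconclusive = mean below 50 but one replicate at or above 50; inactive = mean and every replicate below 50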;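 note: strain carries kanamycin resistance gene driven by streptokinase promoter and grows in 40 µg/ml kanamycin; loss of luminescence reflects streptokinase promoter inhibition or plain growth inhibition; 0% = median of DMSO wells and 100% = positive control at its reference dose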
PglD DTNB: blocks C. jejuni PglD acetyltransferase activity | purified PglD enzyme, DTNB colorimetric CoA detection | inhibition, % at 12.5 µM | hit rate 0.098% among 360,000; in the data active = inhibition above about 16%, passing the limit was not always enough; inconclusive = no clear call, values can overlap the other calls
CSC inhib: cancer stem cell inhibition. cancer stem cell-like cells viability, luminescence. inhibition, % at 7.5 µM. hit rate 1.1% among 300,000. AID 2717; in the data active = inhibition above about 75%; inconclusive = no clear call, values can overlap the other calls; tested in HMLE shEcad cells
FN deposit inh: fibronectin deposition inhibition; AH1F fibroblasts, Alexa488-fibronectin deposition fluorescence, overnight; inhibition, % at 12.6 µM; hit rate 0.086% among 350,000;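 active = mean inhibition across replicates of 30% or more, regardless of how many single replicates reach that level; inconclusive = mean under 30% yet at least half of replicates reach 30%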;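 note: positive control wells lacked labelled fibronectin entirely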
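Test system: AH1F fibroblast monolayer depositing Alexa488-labelled fibronectin into matrix. Input: 10000 cells per well. Technique: fluorescence, ex 485 nm, em 525 nm. Buffer or medium: DMEM plus 2% serum, read in PBS. Timing: 1 h cell adhesion before compound, then overnight fibronectin incubation. Compound: single dose, pinned. Read-out basis: inhibition from reduced deposited-fibronectin fluorescence.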
PfHsp90 yeast 2: inhibits growth of yeast expressing Plasmodium falciparum Hsp90; AID 504621; hit rate 0.32% among 310,000; inhibition, % at 9.4 µM; S. cerevisiae expressing PfHsp90, BacTiter-Glo ATP, 48 h; yeast lacking PDR1 and PDR3 efflux regulators;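 active = every replicate shows inhibition above about 80%, whatever the replicate mean, limit read from the data; inconclusive = mean inhibition reaches the set limit but some replicate falls short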;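 note: 0% = DMSO neutral controls and 100% = 20 µM radicicol positive controls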
An asterisk follows results filed as active; ? = inconclusive; / = no result given.

SMILES	Rtt109 Vps75	SKKanGAS inh	PglD DTNB	CSC inhib	FN deposit inh	PfHsp90 yeast 2
CCOc1ccccc1NC(=O)NNS(=O)(=O)c1cc(C)ccc1C	9.8	-4.7	0.3	-5.3	/	-7.2
C[C@@H]1CN([C@@H](C)CO)C(=O)c2cc(NS(=O)(=O)c3cccs3)ccc2O[C@@H]1CN(C)Cc1ccc(-c2ccccc2)cc1	/	/	7.1	/	12.3	/
Oc1ccc(Cl)cc1C1=NNC(c2ccc(Cl)cc2)C1 (stereo not drawn)	32.3	96.2*	/	51.8	5.1	-23.6
C[C@H](CO)N1C[C@H](C)[C@@H](CN(C)CC2CCCCC2)Oc2c(NS(C)(=O)=O)cccc2C1=O	/	/	-3.4	/	/	/
O=C(C[C@@H]1CC[C@@H]2[C@H](COC[C@H](O)CN2Cc2cc(F)cc(F)c2)O1)NCc1cccc(F)c1	/	/	0.7	/	-0.3	/
COc1ccccc1NC(=O)COc1ccc2ccccc2c1	2.8	35.7	1.3	-3.3	/	-11.2
O=C1C(=O)N(c2ccccn2)C(c2ccc(Br)cc2)/C1=C(/O)c1ccc(Br)cc1 (stereo not drawn)	-0.5	68.6*	-0.8	13.3	3.0	4.6
Cc1c(Cl)ccc2c(C(=O)Nc3cc(C(C)(C)C)on3)cc(-c3ccccn3)nc12	-7.2	62.2*	0.2	-7.3	-5.7	6.0
COc1cc(-c2nc(-c3ccccc3)c(-c3cccs3)[nH]2)cc(OC)c1OC	-7.2	0.7	-3.9	78.0*	/	5.6
C=CCNc1ncnc2c1ncn2C1OC(CO)C(O)C1O (stereo not drawn)	9.8	7.4	1.7	77.3*	/	-5.5
CCOc1cc(/C=C\c2[nH]c(=O)[nH]c(=O)c2[N+](=O)[O-])ccc1OC(C)CC (stereo not drawn)	/	9.2	/	77.8*	0.1	/
O=C(Nc1ccc(N2CCN(C(=O)c3cccs3)CC2)cc1)c1ccc([N+](=O)[O-])o1	20.2	39.7	1.0	100.0*	/	-7.2
Cc1ccccc1N1C(S)=C(C#N)C(=O)NC12CCCCC2	85.6*	-3.4	-1.0	-9.1	-2.4	3.2
O=C(CSCC(=O)N1CCCCC1)Nc1nc(-c2ccc(Cl)s2)cs1	-8.4	-7.9	0.1	-11.2	/	107.9*
CCOc1ccc(Nc2nc(N3CCCCC3)nc(N3CCCCC3)n2)cc1	/	62.5*	-2.0	-12.7	-10.5	-27.9
CC(C)(C)[C@H](N)C(=O)N[C@H]1CCC2C3CC=C4C[C@@H](O)CC[C@]4(C)C3CC[C@@]21C (stereo partly drawn)	1.7	/	/	103.9*	-3.9	22.8
CCOc1ccc(-c2nnc3ccc(SC(C)C)nn23)cc1	-2.1	56.9*	-1.2	6.2	0.4	-57.6
O=C(Nc1nnc(C2=COCCO2)o1)c1cccc(Br)c1	5.1	99.6*	2.9	-5.2	0.8	-4.2
Cn1nnnc1Sc1ncnc2scc(-c3ccc(C(F)(F)F)cc3)c12	-1.7	/	-1.2	93.9*	19.2	-3.2
O=C1C=C(c2ccc(Cl)c(C(F)(F)F)c2)C[C@@H](c2ccc(F)cc2)C1	-6.2	/	-1.9	55.5	-19.2	-25.3
CO[C@@H]1CN(C)C(=O)c2ccc(NS(=O)(=O)c3ccccc3)cc2OC[C@H](C)N(Cc2nccs2)C[C@H]1C	/	/	-1.6	/	-6.1	/
COc1ccc(Cl)cc1Nc1nc(C)nc2c1nnn2Cc1ccccc1	-12.6	-1.6	-1.0	4.6	-7.0	-33.5
COc1ccccc1-c1cc(C(F)(F)F)nc(S(=O)(=O)CCCC(=O)N2CCOCC2)n1	-5.8	-2.2	1.3	82.2*	/	-48.8
OC(CNCC1CCCO1)Cn1c2ccccc2c2ccccc21 (stereo not drawn)	3.5	-6.7	-5.1	-1.2	/	-8.6
CC(C(=O)OCC(=O)c1ccc([N+](=O)[O-])cc1)N1C(=O)C2C3CCC(C3)C2C1=O (stereo not drawn)	107.5*	12.0	/	-2.6	2.2	12.0
CCCNC(=O)NC[C@@H]1[C@@H](c2ccc(C3=CCCC3)cc2)[C@H](CO)N1C(C)=O	/	/	-1.1	/	-6.9	/
O=C(NCc1ccccn1)NC12CC3CC(CC(C3)C1)C2	7.0	3.3	-8.0	-20.1	12.3	/
CC(=O)Nc1cccc(C(=O)/C=C/c2ccc(F)cc2)c1	-7.2	-5.5	6.6	46.3	-19.4	-12.0
O=C([C@H]1[C@H](CO)[C@H]2Cn3c(cccc3=O)[C@@H]1N2C(=O)c1ccccn1)N1CCCCC1	/	/	1.6	/	/	/
O=C(CN1CCOCC1)N[C@@H]1CC[C@@H](CCNC(=O)C2CCCC2)O[C@H]1CO	/	/	0.2	/	-2.4	/

Screening data deposited in PubChem by Broad Institute.
